# Test results reported in ChEMBL document CHEMBL2346655, “Synthesis and in vitro biological evaluation of 2,6,9-trisubstituted purines targeting multiple cyclin-dependent kinases” (Eur J Med Chem, 2013).
# The source made the active and inactive calls. The calls are words filed in the database; no cut-off is given here.
# Columns and labels:
# [1] = test system: HCT-116; experiment: Cell cycle arrest in human HCT116 cells assessed as accumulation at S phase at 0.2 uM after 24 hrs by propidium iodide staining-based flow cytometric analysis (reference value: 31.6%); format: functional
# How it was run: (§1)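 Sub-confluent cells treated at several concentrations for 24 h, then pulsed with 10 μM BrdU for 30 min at 37 °C before harvest. Cells were PBS-washed, fixed in 70% ethanol, denatured in 2 M HCl and neutralized. Stained with fluorescein anti-BrdU and propidium iodide; DNA content read by flow cytometry with 488 nm excitation.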
# [2] = test system: HOS; experiment: Ratio of roscovitine IC50 to compound IC50 for human HOS cells; format: functional
# How it was run: (§2)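 Cytotoxicity IC50s underlying the ratio: cells treated in triplicate with three-fold compound dilutions for 72 h, then Calcein AM added and live-cell fluorescence read at 485/538 nm (ex/em).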
# [3] = test system: CCRF-CEM; experiment: Ratio of roscovitine IC50 to compound IC50 for human CEM cells; format: functional; how it was run: as §2
# [4] = test system: HCT-116; experiment: Ratio of roscovitine IC50 to compound IC50 for human HCT116 cells; format: functional; how it was run: as §2
# [5] = target: Cyclin-dependent kinase 7/ cyclin H (Homo sapiens, UniProt P50613); experiment: Inhibition of CDK7/CyclinH/MAT1 (unknown origin) using (YSPTSPS)2KK as substrate; format: protein-complex assay
# How it was run: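 Buffer was 60 mM HEPES-NaOH pH 7.5, 3 mM MgCl2, 3 mM MnCl2, vanadate, DTT and PEG. Reactions were stopped with H3PO4 and spotted on P-81 paper, which was then washed. Radioactivity was imaged; IC50 taken from dose–response curves.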
# [6] = test system: HOS; experiment: Cytotoxicity against human HOS cells assessed as reduction in number of viable cells after 72 hrs by fluorescence assay; format: functional, cell-based
# How it was run: (§3)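 Three-fold compound dilutions tested in triplicate on cultured cells for 72 h. Viable cells detected by adding Calcein AM and reading fluorescence at 485/538 nm (ex/em).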
# [7] = test system: CCRF-CEM; experiment: Cytotoxicity against human CEM cells assessed as reduction in number of viable cells after 72 hrs by fluorescence assay; format: functional, cell-based; how it was run: as §3
# [8] = test system: MCF7; experiment: Cytotoxicity against human MCF7 cells assessed as reduction in number of viable cells after 72 hrs by fluorescence assay; format: functional, cell-based; details: MCF7, 72 h; how it was run: as §3
# [9] = test system: K562; experiment: Induction of apoptosis in human K562 cells assessed as caspase-3/7 activation by fluorescence assay; format: functional, cell-based
# How it was run: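 After 24 h treatment, cells were lysed on ice for 20 min in pH 7.4 HEPES/KCl/EDTA/EGTA/0.2% CHAPS buffer with protease inhibitors and cleared at 10,000 × g for 30 min at 4 °C. Protein was equalized, then incubated for 1 h with 100 μM Ac-DEVD-AMC in PIPES buffer pH 7.3 containing DTT. Fluorescence was read at 355/460 nm; 100 μM Ac-DEVD-CHO served as the negative control.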
# [10] = test system: K562; experiment: Induction of apoptosis in human K562 cells assessed as decrease in MCL1 level after 24 hrs by immunoblotting analysis; format: functional, cell-based
# How it was run: (§4)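 Cells were treated for 24 h, harvested directly into Laemmli sample buffer, and run on SDS-PAGE. Proteins were blotted to nitrocellulose, blocked, probed overnight with primary antibodies, then with peroxidase-linked secondaries. Bands were detected by ECL with a CCD camera. PCNA and tubulin served as loading references.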
# [11] = test system: K562; experiment: Induction of apoptosis in human K562 cells assessed as caspase-3 activation up to 5 uM after 24 hrs by immunoblotting analysis; format: functional, cell-based; how it was run: as §4
# [12] = test system: K562; experiment: Induction of apoptosis in human K562 cells assessed as change in BCL2 level up to 5 uM after 24 hrs by immunoblotting analysis; format: functional, cell-based; how it was run: as §4
# [13] = test system: HCT-116; experiment: Induction of apoptosis in human HCT116 cells assessed as change in PUMA level up to 5 uM after 24 hrs by immunoblotting analysis; format: functional, cell-based; how it was run: as §4
# [14] = target: T1, CDK9/cyclin T1 (Homo sapiens) (UniProt O60563+P50750); experiment: Inhibition of CDK9/CyclinT1 in human HCT116 cells assessed as decrease in Mdm2 expression at 1 to 5 uM after 24 hrs by immunoblotting analysis; format: cell-based; details: HCT-116
# How it was run: (§5)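 Immunoblot: cells lysed by harvesting in Laemmli sample buffer, proteins run on SDS-PAGE, electroblotted to nitrocellulose, blocked, primary antibodies overnight, peroxidase-conjugated secondaries, ECL detection by CCD camera. Antibodies included anti-phospho RNA polymerase II (S2), anti-RNA polymerase II (ARNA-3), anti-p53 (DO-1), anti-p21waf1 (118), anti-PCNA.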
# [15] = target: T1, CDK9/cyclin T1 (Homo sapiens); experiment: Inhibition of CDK9/CyclinT1 in human HCT116 cells assessed as increase in p21 expression at 1 to 5 uM after 24 hrs by immunoblotting analysis; format: cell-based; details: HCT-116; how it was run: as §5
# [16] = target: T1, CDK9/cyclin T1 (Homo sapiens); experiment: Inhibition of CDK9/CyclinT1-mediated phosphorylation of RNA polymerase 2 at Ser5 in human K562 cells up to 25 uM after 24 hrs by immunoblotting analysis; format: cell-based; how it was run: as §5
# [17] = target: T2, Cyclin-dependent kinase 7/ cyclin H (Homo sapiens) (UniProt P51946+P50613); experiment: Inhibition of CDK7/CyclinH/MAT1-mediated phosphorylation of RNA polymerase 2 at Ser5 in human K562 cells up to 25 uM after 24 hrs by immunoblotting analysis; format: cell-based
# [18] = target: T2, Cyclin-dependent kinase 7/ cyclin H (Homo sapiens); experiment: Inhibition of CDK7/CyclinH/MAT1-mediated phosphorylation of RNA polymerase 2 at Ser5 in human HCT116 cells up to 25 uM after 24 hrs by immunoblotting analysis; format: cell-based; details: HCT-116
# [19] = target: T2, Cyclin-dependent kinase 7/ cyclin H (Homo sapiens); experiment: Inhibition of CDK7/CyclinH/MAT1-mediated phosphorylation of RNA polymerase 2 at Ser2 in human HCT116 cells up to 25 uM after 24 hrs by immunoblotting analysis; format: cell-based; details: HCT-116
# How it was run: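 Treated cells were lysed in Laemmli buffer and separated by SDS-PAGE, then transferred to nitrocellulose. Blots were probed overnight with phospho-RNA polymerase II (S2) and total RNA polymerase II (clone ARNA-3) antibodies, followed by peroxidase secondaries. Signal was developed by ECL on a CCD camera.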
# [20] = test system: HCT-116; experiment: Cell cycle arrest in human HCT116 cells assessed as accumulation at S phase after 24 hrs by BrdU incorporation assay; format: functional, cell-based
# How it was run: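 Sub-confluent cells were exposed to compound for 24 h, then pulse-labeled with 10 μM BrdU for 30 min at 37 °C. After ethanol (70%) fixation and 2 M HCl denaturation, cells were stained with fluorescein anti-BrdU antibody plus propidium iodide. The BrdU-positive S-phase fraction was quantified by flow cytometry (488 nm laser).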
# [21] = test system: K562; experiment: Cell cycle arrest in human K562 cells assessed as accumulation at G1 phase at 5 uM after 24 hrs by propidium iodide staining-based flow cytometric analysis (reference value: 47.3%); format: functional; how it was run: as §1
# [22] = test system: K562; experiment: Cell cycle arrest in human K562 cells assessed as accumulation at S phase at 0.2 uM after 24 hrs by propidium iodide staining-based flow cytometric analysis (reference value: 38.8%); format: functional; how it was run: as §1
# [23] = test system: K562; experiment: Cell cycle arrest in human K562 cells assessed as accumulation at subG1 phase at 0.2 uM after 24 hrs by propidium iodide staining-based flow cytometric analysis (reference value: 2.4%); format: functional; how it was run: as §1
# [24] = test system: HCT-116; experiment: Cell cycle arrest in human HCT116 cells assessed as accumulation at S phase at 5 uM after 24 hrs by propidium iodide staining-based flow cytometric analysis (reference value: 31.6%); format: functional; how it was run: as §1
# [25] = test system: HCT-116; experiment: Cell cycle arrest in human HCT116 cells assessed as accumulation at subG1 phase at 5 uM after 24 hrs by propidium iodide staining-based flow cytometric analysis (reference value: 1.4%); format: functional; how it was run: as §1
# Cyclin-dependent kinase 7/ cyclin H, sequence (P51946 whole entry): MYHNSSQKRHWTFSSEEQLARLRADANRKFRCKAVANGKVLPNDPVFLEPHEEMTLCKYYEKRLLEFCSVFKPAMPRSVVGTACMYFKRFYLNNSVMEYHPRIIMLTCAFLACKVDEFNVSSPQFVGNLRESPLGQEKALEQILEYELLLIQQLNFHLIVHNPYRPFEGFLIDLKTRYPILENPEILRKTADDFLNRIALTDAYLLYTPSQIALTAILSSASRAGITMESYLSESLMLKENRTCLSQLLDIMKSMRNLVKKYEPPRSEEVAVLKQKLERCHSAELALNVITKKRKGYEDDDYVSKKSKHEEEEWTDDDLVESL
# Cyclin-dependent kinase 7/ cyclin H, sequence (P50613 whole entry): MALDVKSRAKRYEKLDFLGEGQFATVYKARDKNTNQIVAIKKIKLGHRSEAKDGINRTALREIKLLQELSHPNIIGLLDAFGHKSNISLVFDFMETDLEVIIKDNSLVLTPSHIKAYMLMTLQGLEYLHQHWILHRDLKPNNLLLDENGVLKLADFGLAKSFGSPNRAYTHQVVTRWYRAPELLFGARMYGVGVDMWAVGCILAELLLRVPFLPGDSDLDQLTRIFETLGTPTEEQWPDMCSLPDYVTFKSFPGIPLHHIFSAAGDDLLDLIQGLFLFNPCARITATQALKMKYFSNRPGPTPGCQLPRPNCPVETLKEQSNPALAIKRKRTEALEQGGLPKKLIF
smiles,measurement,setting,value
CC[C@@H](Nc1nc(NCc2cc(Cl)ccc2O)c2ncn(C(C)C)c2n1)C(C)O (mixture of isomers),Activity,[1],31.1%
same,Ratio IC50,[2],>9
same,Ratio IC50,[3],>9
same,Ratio IC50,[4],>9
same,IC50,[5],0.097 µM
same,IC50,[6],2.7 µM
same,IC50,[7],1.6 µM
same,IC50,[8],2.6 µM
same,Activity,[9],Dose-dependent effect
same,Activity,[10],Dose-dependent effect
same,Activity,[11],inactive
same,Activity,[12],inactive
same,Activity,[13],inactive
same,inhibition,[14],Active
same,inhibition,[15],Active
same,inhibition,[16],Active
same,inhibition,[17],Active
same,inhibition,[18],Active
same,inhibition,[19],Active
same,Activity,[20],Dose-dependent effect
same,Activity,[21],40.7%
same,Activity,[22],38.5%
same,Activity,[23],2.8%
same,Activity,[24],33.7%
same,Activity,[25],4.6%
